Laboratory results: ChEMBL document CHEMBL5696444 (Nat Commun, 2017)
Active and inactive are the calls of the source. The rule behind the calls is not given here.

Experiments:
[1] = biological target: Death-associated protein kinase 1 (Homo sapiens) (UniProt P53355); experiment: Inhibition of DAPK1 (unknown origin) at 100 nM in the presence of ATP by Kinome scan method relative to control
[2] = biological target: Homeodomain-interacting protein kinase 1 (Homo sapiens) (UniProt Q86Z02); experiment: Inhibition of HIPK1 (unknown origin) at 1000 nM in the presence of ATP by Kinome scan method relative to control
[3] = biological target: Dual specificity protein kinase CLK1 (Homo sapiens) (UniProt P49759); experiment: Inhibition of CLK1 (unknown origin) at 1110 nM in the presence of ATP by Kinome scan method relative to control; details: time > 6.0 hrs
[4] = tested on: HCT-116; experiment: Induction of apoptosis in human HCT-116 cells assessed as viable cells at 5 uM incubated for > 6 hrs by annexin V/PI staining based analysis (Rvb=90.04%); assay type: functional; details: read-out: Activity
[5] = tested on: HCT-116; experiment: Induction of apoptosis in human HCT-116 cells assessed as late apoptosis at 0.5 uM incubated for > 6 hrs by annexin V/PI staining based analysis (Rvb=6.12%); assay type: functional
[6] = biological target: Aurora kinase A (Homo sapiens) (UniProt O14965); experiment: Inhibition of AURKA (unknown origin) at 1000 nM in the presence of ATP by Kinome scan method relative to control
[7] = biological target: Dual specificity protein kinase CLK1 (Homo sapiens) (UniProt P49759); experiment: Inhibition of CLK (unknown origin) in human 184-hTERT cells assessed as induction in alternative splicing effect in S6K canonical isoform incubated for 6 hrs by RT-PCR analysis; assay type: cell-based; details: dose 0.2-5 µM
How it was run: (§1)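 Cells exposed to graded T3 concentrations for 6 h (chosen to avoid cytotoxicity), with a DMSO vehicle control. Total RNA was reverse-transcribed with oligo-dT primers. Targeted splice or conjoined-gene products were quantified by real-time qPCR or by targeted next-generation sequencing. Conjoined-gene isoform expression was normalized to a sequenced housekeeping gene.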

[8] = tested on: HCT-116; experiment: Induction of cell cycle arrest in human HCT-116 cells assessed as G0/G1 phase at 5 uM incubated for 24 hrs by flow cytometry analysis (Rvb=35.7%); assay type: functional
[9] = biological target: T1, Dual specificity tyrosine-phosphorylation-regulated kinase 1A (Homo sapiens, UniProt Q13627); experiment: Inhibition of DYRK1A (unknown origin) at 1110 nM in the presence of ATP by Kinome scan method relative to control; details: time > 6.0 hrs
[10] = biological target: Serine/threonine-protein kinase mTOR (Homo sapiens) (UniProt P42345); experiment: Inhibition of FRAP1 (unknown origin) at 100 nM in the presence of ATP by Kinome scan method relative to control
[11] = biological target: Serine/threonine-protein kinase Chk1 (Homo sapiens) (UniProt O14757); experiment: Inhibition of CHEK1 (unknown origin) at 1000 nM in the presence of ATP by Kinome scan method relative to control
[12] = biological target: CDK7/Cyclin H/MNAT1 (Homo sapiens) (UniProt P51946+P50613+P51948); experiment: Inhibition of CDK7/cyclin H/MNAT1 (unknown origin) at 1000 nM in the presence of ATP by Kinome scan method relative to control; assay type: protein-complex assay
[13] = biological target: Ribosomal protein S6 kinase beta-1 (Homo sapiens) (UniProt P23443); experiment: Inhibition of RPS6KB1 (unknown origin) at 100 nM in the presence of ATP by Kinome scan method relative to control
[14] = biological target: Dual specificity protein kinase CLK1 (Homo sapiens) (UniProt P49759); experiment: Inhibition of CLK (unknown origin) in human HCT-116 cells assessed as induction in alternative splicing effect in MRPS10-GUCA1B level incubated for 6 hrs by RT-PCR analysis; assay type: cell-based; details: dose 0.2-5 µM; how it was run: as §1
[15] = biological target: Dual specificity protein kinase CLK1 (Homo sapiens) (UniProt P49759); experiment: Inhibition of CLK1 (unknown origin) at 123 nM in the presence of ATP by Kinome scan method relative to control; details: time > 6.0 hrs
[16] = tested on: HCT-116; experiment: Induction of cell cycle arrest in human HCT-116 cells assessed as sub G0/G1 phase at 10 uM incubated for 6 hrs by flow cytometry analysis (Rvb=1.6%); assay type: functional
[17] = biological target: 3-phosphoinositide-dependent protein kinase 1 (PDPK1) (Homo sapiens) (UniProt O15530); experiment: Inhibition of PDK1 Direct (unknown origin) at 1000 nM in the presence of ATP by Kinome scan method relative to control
[18] = biological target: Dual specificity protein kinase CLK1 (Homo sapiens) (UniProt P49759); experiment: Inhibition of CLK1 (unknown origin) in human HCT-116 cells assessed as increase in CLK1 protein level at 0.5 to 0.1 uM incubated for 6 hrs by immunoblot analysis; assay type: cell-based; details: dose 0.5-0.1 µM
How it was run: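 HCT116 cells were treated for 3 or 6 h and lysed in SDS sample buffer (Tris-HCl pH 6.8), then boiled for 5 min. Lysates were run on 5–15% or 4–12% gradient gels and transferred to nitrocellulose or PVDF. Blots were blocked in milk or BSA/TBS-T and probed overnight at 4 °C with anti-phospho-SR (1H4, 1/1000), anti-SR, anti-CLK1 or anti-CLK3 antibodies, with GAPDH as loading control.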

[19] = biological target: Mitogen-activated protein kinase 14 (Homo sapiens) (UniProt Q16539); experiment: Inhibition of MAPK14 (unknown origin) at 1000 nM in the presence of ATP by Kinome scan method relative to control
[20] = biological target: Death-associated protein kinase 1 (Homo sapiens) (UniProt P53355); experiment: Inhibition of DAPK1 (unknown origin) at 1000 nM in the presence of ATP by Kinome scan method relative to control
[21] = biological target: Protein kinase C alpha type (Homo sapiens) (UniProt P17252); experiment: Inhibition of PRKCA (unknown origin) at 100 nM in the presence of ATP by Kinome scan method relative to control
[22] = tested on: HCT-116; experiment: Induction of apoptosis in human HCT-116 cells assessed as early apoptosis at 0.1 uM incubated for > 6 hrs by annexin V/PI staining based analysis (Rvb=3.29%); assay type: functional
[23] = biological target: Calcium/calmodulin-dependent protein kinase type 1 (Homo sapiens) (UniProt Q14012); experiment: Inhibition of CAMK1 (unknown origin) at 100 nM in the presence of ATP by Kinome scan method relative to control
[24] = biological target: T1, Dual specificity tyrosine-phosphorylation-regulated kinase 1A; experiment: Inhibition of DYRK1A (unknown origin) at 123 nM in the presence of ATP by Kinome scan method relative to control; details: time > 6.0 hrs
[25] = biological target: Aurora kinase B (Homo sapiens) (UniProt Q96GD4); experiment: Inhibition of AURKB (unknown origin) at 1000 nM in the presence of ATP by Kinome scan method relative to control
[26] = biological target: Dual specificity protein kinase CLK2 (Homo sapiens, UniProt P49760); experiment: Inhibition of N-terminal FLAG-tagged human CLK2 at 1110 nM in the presence of ATP by Kinome scan method relative to control
[27] = biological target: MAP kinase-activated protein kinase 2 (Homo sapiens) (UniProt P49137); experiment: Inhibition of MAPKAPK2 (unknown origin) at 1000 nM in the presence of ATP by Kinome scan method relative to control
[28] = biological target: Tyrosine-protein kinase JAK2 (Homo sapiens) (UniProt O60674); experiment: Inhibition of JAK2 (unknown origin) at 1000 nM in the presence of ATP by Kinome scan method relative to control
[29] = biological target: Serine/threonine-protein kinase Nek2 (Homo sapiens) (UniProt P51955); experiment: Inhibition of NEK2 (unknown origin) at 100 nM in the presence of ATP by Kinome scan method relative to control
Chain of Serine/threonine-protein kinase Nek2 (Homo sapiens) (P51955 whole entry): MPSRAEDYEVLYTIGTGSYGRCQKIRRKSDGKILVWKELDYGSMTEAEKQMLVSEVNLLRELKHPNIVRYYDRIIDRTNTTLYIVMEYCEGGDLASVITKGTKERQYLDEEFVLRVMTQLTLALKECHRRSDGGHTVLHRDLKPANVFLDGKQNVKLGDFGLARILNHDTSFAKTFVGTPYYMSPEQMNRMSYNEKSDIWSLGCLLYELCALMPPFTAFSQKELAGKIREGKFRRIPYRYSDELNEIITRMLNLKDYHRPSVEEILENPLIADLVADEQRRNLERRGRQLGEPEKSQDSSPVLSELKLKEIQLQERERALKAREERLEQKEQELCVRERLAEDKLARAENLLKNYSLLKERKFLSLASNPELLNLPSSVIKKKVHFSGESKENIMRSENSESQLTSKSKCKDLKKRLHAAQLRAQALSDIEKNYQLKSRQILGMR

Chain of Dual specificity protein kinase CLK1 (Homo sapiens) (P49759 whole entry, looked up, canonical isoform): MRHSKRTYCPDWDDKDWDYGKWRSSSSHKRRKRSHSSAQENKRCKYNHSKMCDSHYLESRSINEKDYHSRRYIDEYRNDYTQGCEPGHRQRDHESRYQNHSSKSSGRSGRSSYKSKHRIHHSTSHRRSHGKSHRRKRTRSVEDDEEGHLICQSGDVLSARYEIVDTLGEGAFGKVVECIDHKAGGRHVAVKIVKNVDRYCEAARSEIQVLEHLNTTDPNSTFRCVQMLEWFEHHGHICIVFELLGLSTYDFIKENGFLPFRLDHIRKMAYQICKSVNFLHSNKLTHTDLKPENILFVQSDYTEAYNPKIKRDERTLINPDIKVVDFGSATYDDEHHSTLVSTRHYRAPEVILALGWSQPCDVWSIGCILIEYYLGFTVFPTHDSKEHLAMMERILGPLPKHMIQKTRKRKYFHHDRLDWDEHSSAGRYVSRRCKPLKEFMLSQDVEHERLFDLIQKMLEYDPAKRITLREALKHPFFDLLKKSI
Chain of Death-associated protein kinase 1 (Homo sapiens) (P53355 whole entry, looked up): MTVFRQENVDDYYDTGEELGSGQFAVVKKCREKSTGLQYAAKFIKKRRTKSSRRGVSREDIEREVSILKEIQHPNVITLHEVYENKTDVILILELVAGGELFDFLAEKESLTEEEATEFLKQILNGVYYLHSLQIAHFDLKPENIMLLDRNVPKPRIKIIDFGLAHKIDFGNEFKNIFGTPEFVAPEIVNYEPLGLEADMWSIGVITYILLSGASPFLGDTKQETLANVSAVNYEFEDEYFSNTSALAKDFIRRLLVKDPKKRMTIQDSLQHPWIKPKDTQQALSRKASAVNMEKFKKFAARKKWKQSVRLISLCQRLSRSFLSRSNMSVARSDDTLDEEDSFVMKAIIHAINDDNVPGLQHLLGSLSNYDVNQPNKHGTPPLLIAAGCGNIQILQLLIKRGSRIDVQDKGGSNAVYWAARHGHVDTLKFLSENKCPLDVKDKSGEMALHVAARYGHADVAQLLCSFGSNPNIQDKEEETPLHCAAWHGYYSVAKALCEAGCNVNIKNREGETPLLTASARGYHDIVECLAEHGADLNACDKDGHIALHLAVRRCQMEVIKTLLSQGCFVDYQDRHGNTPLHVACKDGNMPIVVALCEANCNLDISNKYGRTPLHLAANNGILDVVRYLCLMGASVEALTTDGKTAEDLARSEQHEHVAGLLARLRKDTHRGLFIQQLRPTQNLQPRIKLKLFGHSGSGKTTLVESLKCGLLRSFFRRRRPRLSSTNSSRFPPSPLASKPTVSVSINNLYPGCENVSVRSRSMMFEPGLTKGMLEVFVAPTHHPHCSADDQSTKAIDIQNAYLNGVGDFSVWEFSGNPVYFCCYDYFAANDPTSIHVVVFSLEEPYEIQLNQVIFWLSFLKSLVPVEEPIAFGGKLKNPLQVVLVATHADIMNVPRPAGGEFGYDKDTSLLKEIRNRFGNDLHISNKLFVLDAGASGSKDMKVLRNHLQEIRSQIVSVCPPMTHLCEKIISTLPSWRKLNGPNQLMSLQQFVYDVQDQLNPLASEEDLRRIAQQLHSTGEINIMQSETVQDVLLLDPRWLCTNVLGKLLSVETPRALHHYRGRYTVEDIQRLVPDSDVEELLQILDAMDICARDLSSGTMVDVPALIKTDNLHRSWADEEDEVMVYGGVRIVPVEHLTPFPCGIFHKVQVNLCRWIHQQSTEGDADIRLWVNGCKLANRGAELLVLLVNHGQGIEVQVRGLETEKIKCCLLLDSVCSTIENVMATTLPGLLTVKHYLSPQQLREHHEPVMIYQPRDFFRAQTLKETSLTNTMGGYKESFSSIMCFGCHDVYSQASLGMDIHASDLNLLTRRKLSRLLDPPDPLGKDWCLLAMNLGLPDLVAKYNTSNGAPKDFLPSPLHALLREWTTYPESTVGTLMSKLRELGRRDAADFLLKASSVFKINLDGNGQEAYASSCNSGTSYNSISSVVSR
Chain of Dual specificity protein kinase CLK2 (P49760 whole entry, looked up): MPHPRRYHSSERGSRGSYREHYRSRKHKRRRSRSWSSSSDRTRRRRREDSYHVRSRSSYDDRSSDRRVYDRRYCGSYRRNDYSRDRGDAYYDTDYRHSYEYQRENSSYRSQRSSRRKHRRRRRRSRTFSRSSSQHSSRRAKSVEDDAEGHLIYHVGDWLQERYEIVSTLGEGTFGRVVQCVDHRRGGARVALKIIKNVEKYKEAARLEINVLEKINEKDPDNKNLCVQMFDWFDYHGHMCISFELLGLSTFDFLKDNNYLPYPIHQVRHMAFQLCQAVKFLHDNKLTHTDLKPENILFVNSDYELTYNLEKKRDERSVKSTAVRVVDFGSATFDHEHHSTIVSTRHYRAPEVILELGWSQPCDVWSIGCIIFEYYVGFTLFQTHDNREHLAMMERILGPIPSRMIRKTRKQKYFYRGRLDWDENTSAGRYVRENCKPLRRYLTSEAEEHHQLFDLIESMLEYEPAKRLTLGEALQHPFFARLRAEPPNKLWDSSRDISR
Chain of 3-phosphoinositide-dependent protein kinase 1 (PDPK1) (Homo sapiens) (O15530 whole entry, looked up): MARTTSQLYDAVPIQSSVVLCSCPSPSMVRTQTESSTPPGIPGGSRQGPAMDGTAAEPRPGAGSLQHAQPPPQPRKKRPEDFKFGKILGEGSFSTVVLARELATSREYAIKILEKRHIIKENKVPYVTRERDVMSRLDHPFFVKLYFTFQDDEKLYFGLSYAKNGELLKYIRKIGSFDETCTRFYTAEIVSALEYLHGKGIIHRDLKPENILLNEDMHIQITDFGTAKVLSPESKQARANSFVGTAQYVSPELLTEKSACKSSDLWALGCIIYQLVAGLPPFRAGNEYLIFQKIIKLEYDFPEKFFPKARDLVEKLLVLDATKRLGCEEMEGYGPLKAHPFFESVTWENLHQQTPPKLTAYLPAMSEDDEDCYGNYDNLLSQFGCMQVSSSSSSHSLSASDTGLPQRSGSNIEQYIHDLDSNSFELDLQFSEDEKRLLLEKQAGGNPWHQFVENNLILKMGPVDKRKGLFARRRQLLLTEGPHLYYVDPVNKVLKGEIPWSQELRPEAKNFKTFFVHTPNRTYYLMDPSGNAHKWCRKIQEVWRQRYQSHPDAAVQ
Chain of Aurora kinase B (Homo sapiens) (Q96GD4 whole entry): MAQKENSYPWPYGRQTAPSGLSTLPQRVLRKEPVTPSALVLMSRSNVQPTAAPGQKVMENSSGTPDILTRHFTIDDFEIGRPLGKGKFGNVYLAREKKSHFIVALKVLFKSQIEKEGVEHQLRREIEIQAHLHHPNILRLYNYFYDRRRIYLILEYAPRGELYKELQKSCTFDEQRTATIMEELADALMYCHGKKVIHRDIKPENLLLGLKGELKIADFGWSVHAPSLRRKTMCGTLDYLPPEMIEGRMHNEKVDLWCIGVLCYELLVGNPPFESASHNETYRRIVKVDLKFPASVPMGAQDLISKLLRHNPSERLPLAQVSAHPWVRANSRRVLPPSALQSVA
Chain of Aurora kinase A (Homo sapiens) (O14965 whole entry, canonical isoform): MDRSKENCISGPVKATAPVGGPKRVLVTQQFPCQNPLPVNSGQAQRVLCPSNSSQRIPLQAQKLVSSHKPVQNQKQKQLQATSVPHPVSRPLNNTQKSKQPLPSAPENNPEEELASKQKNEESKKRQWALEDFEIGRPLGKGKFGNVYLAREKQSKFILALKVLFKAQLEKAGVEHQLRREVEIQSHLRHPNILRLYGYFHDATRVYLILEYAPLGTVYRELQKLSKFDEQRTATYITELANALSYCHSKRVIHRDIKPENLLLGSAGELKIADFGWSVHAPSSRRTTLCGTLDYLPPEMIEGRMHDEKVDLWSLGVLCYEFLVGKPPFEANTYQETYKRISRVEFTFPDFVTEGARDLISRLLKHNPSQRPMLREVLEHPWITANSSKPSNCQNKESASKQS
Chain of Calcium/calmodulin-dependent protein kinase type 1 (Homo sapiens) (Q14012 whole entry, looked up): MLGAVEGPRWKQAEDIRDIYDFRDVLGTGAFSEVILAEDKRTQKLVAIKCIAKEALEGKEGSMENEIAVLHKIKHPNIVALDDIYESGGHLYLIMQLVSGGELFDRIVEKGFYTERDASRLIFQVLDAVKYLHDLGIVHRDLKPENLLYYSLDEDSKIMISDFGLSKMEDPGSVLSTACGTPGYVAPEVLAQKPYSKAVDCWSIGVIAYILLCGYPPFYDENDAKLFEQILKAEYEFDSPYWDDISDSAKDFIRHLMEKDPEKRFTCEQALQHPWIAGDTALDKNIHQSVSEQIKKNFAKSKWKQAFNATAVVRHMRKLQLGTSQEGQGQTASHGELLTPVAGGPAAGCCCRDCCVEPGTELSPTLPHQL
Chain of Mitogen-activated protein kinase 14 (Homo sapiens) (Q16539 whole entry): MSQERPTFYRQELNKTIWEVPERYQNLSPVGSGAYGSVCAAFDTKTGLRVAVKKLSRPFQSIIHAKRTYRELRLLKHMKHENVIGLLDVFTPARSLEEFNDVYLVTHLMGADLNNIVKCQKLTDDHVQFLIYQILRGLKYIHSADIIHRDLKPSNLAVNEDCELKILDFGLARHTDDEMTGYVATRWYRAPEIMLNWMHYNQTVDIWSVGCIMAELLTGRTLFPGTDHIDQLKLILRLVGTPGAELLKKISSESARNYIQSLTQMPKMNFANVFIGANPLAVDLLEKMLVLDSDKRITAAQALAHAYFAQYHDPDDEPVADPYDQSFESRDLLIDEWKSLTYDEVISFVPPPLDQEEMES

inhibition [2]: 3% | inhibition [3]: 99% | inhibition [6]: 9% | inhibition [7]: Dose-Dependent Effect | inhibition [9]: 97% | inhibition [10]: -6% | inhibition [11]: 18% | inhibition [12]: -3% | inhibition [13]: 2% | inhibition [14]: Dose-Dependent Effect | inhibition [15]: 91% | inhibition [17]: 2% | inhibition [18]: Active | inhibition [19]: 6% | inhibition [21]: 4% | inhibition [23]: 7% | inhibition [24]: 74% | inhibition [25]: 16% | inhibition [26]: 100% | inhibition [27]: 2% | inhibition [28]: -6% | inhibition [29]: 12%
SMILES: CN1CCN(C(=O)C(C)(C)c2ccc(C(=O)Nc3cn4cc(-c5ccncc5)ccc4n3)cc2)CC1 [T3-CLK]
inhibition [1]: -4% | viability at 5 µM [4]: 86.6% | Activity [5]: 6.85% | Activity [8]: 13.3% | Activity [16]: 1.7% | inhibition [20]: -6% | Activity [22]: 3.11%
